Active and inactive are the calls of the source. The calls are words filed in the database; no cut-off is given here.
Tests used:
Rattus norvegicus [1] = assay: Calcium mobilization in vitamin-D deficient weanling Sprague-Dawley rat bone assessed as increase in serum calcium level at 32 to 70200 pmol, ip administered every 24 hrs for 4 consecutive days measured 24 hrs post last dose relative to vehicle treated control; format: functional, organism-based
Procedure, shortened: (§1)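 Male weanling Sprague-Dawley rats were fed Diet 11 (0.47% Ca) + AEK oil for 1 week, then 0.02% Ca + AEK oil for 3 weeks, then 0.47% Ca for 1 week, then 0.02% Ca for 2 weeks. Dosing began in the last week on 0.02% Ca: four daily intraperitoneal doses. Serum calcium was measured in neck blood 24 h after the last dose and expressed as the difference from vehicle controls. Mean ± SEM of 6 values.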

Rattus norvegicus [2] = assay: (§2) Calcium mobilization in vitamin-D deficient weanling Sprague-Dawley rat intestine assessed as increase in serosal/mucosal calcium level at 32 to 7020 pmol, ip administered every 24 hrs for 4 consecutive days measured 24 hrs post last dose by everted gut sac method relative to vehicle treated control; format: functional, organism-based
Vitamin D3 receptor = target: T1, Vitamin D3 receptor (Rattus norvegicus, UniProt P13053); assay: Displacement of [3H]-1alpha,25(OH)2D3 from recombinant rat VDR after overnight incubation by scintillation counting
T1 sequence (P13053 whole entry): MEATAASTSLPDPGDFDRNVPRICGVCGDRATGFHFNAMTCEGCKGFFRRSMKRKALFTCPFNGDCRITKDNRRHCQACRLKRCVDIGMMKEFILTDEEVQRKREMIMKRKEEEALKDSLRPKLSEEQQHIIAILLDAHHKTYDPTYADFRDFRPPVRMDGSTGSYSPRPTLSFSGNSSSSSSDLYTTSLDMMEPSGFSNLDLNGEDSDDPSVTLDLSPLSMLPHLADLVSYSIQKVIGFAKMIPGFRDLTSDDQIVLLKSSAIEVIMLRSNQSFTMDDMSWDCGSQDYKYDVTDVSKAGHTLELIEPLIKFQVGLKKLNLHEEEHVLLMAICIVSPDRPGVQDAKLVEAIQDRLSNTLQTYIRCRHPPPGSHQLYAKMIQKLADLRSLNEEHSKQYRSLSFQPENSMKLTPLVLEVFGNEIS
Procedure, shortened: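 Competition assay using full-length recombinant rat VDR with radiolabeled 1α,25-(OH)2D3 at 1 nM. Ki was derived from dose-response curves using a Kd of 0.2 nM. Run in duplicate on two separate occasions.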

Rattus norvegicus [3] = assay: as §2, with “35100” for “7020”; format: functional, organism-based
[4] = target: T2, Vitamin D3 receptor (Rattus norvegicus) (UniProt P13053); assay: Activation of VDR-mediated 24-hydroxylase transcription in rat osteosarcoma cells after 16 hrs by luciferase reporter gene assay
T2 sequence (whole entry): T1 sequence (P13053 whole entry)

HL-60 [5] = assay: Induction of human HL60 cell differentiation after 4 days by NBT reduction assay; format: functional; settings: HL-60, 96 h, read-out: ED50 (the source's name)
Rattus norvegicus [6] = assay: Calcium mobilization in vitamin-D deficient weanling Sprague-Dawley rat bone assessed as increase in serum calcium level at 32 to 35100 pmol, ip administered every 24 hrs for 4 consecutive days measured 24 hrs post last dose relative to vehicle treated control; format: functional, organism-based; procedure, shortened: as §1
HL-60 [7] = assay: Ratio of 1alpha,25-(OH)2D3 ED50 to compound ED50 for induction of human HL60 cell differentiation; format: functional
Procedure, shortened: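 HL-60 promyelocyte differentiation to monocytes was scored as the percentage of cells reducing nitro blue tetrazolium. ED50 is the concentration giving 50% maturation, from dose-response curves; the experiment was done twice in duplicate. The ratio is the average of 1α,25-(OH)2D3 ED50 over analogue ED50.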

Rattus norvegicus [8] = assay: Calcium mobilization in vitamin-D deficient weanling Sprague-Dawley rat intestine assessed as increase in serosal/mucosal calcium level at 32 to 2340 pmol, ip administered every 24 hrs for 4 consecutive days measured 24 hrs post last dose by everted gut sac method relative to vehicle treated control; format: functional, organism-based
Rattus norvegicus [9] = assay: Calcium mobilization in vitamin-D deficient weanling Sprague-Dawley rat bone assessed as increase in serum calcium level at 32 to 2340 pmol, ip administered every 24 hrs for 4 consecutive days measured 24 hrs post last dose relative to vehicle treated control; format: functional, organism-based; procedure, shortened: as §1

SMILES | Activity (Rattus norvegicus [1]) | Activity (Rattus norvegicus [2]) | Ki (Vitamin D3 receptor) [nM] | Activity (Rattus norvegicus [3]) | ED50 [4] [nM] | EC50 (HL-60 [5]) [nM] | Activity (Rattus norvegicus [6]) | Ratio ED50 (HL-60 [7]) | Activity (Rattus norvegicus [8]) | Activity (Rattus norvegicus [9])
C=C1/C(=C\C=C2/CCC[C@]3(C)[C@@H]([C@H](C)CCCC(C)(C)O)CC[C@@H]23)C[C@@H](O)C[C@@H]1O | Active | Active |  |  |  |  |  |  |  | 
C=C1[C@H](O)CC(=C/C=C2\CCC[C@]3(C)[C@@H]([C@H](C)[C@H](C)CCC(C)(C)O)CC[C@@H]23)C[C@H]1O |  |  | 0.2 | Active | 5 | 10 | Active | 0.2 |  | 
C=C1[C@H](O)CC(=C/C=C2\CCC[C@]3(C)[C@@H]([C@@H](C)[C@H](C)CCC(C)(C)O)CC[C@@H]23)C[C@H]1O |  |  | 0.04 |  | 0.007 | 0.02 |  | 100 | Active | Active
C=C1[C@H](O)CC(=C/C=C2\CCC[C@]3(C)[C@@H]([C@@H](C)[C@@H](C)CCC(C)(C)O)CC[C@@H]23)C[C@H]1O |  |  | 10 | Active | 4 | 20 | Active | 0.1 |  | 
C=C1[C@H](O)CC(=C/C=C2\CCC[C@]3(C)[C@@H]([C@H](C)C(C)(C)CCC(C)(C)O)CC[C@@H]23)C[C@H]1O |  |  | 0.02 | inactive | 0.03 | 0.9 | inactive | 2.2 |  | 
C=C1[C@H](O)CC(=C/C=C2\CCC[C@]3(C)[C@@H]([C@@H](C)CCCC(C)(C)O)CC[C@@H]23)C[C@H]1O [DP001] |  |  |  |  | 0.007 | 0.08 |  | 25 |  | 
C=C1[C@H](O)CC(=C/C=C2\CCC[C@]3(C)[C@@H]([C@@H](C)C(C)(C)CCC(C)(C)O)CC[C@@H]23)C[C@H]1O |  |  | 0.06 | inactive | 0.6 | 1 | inactive | 2 |  | 
C=C1[C@H](O)CC(=C/C=C2\CCC[C@]3(C)[C@@H]([C@H](C)[C@@H](C)CCC(C)(C)O)CC[C@@H]23)C[C@H]1O |  |  | 0.1 | inactive | 0.2 | 0.9 | inactive | 2.2 |  | 

— ChEMBL document CHEMBL2057133, “A 20S combined with a 22R configuration markedly increases both in vivo and in vitro biological activity of 1α,25-dihydroxy-22-methyl-2-methylene-19-norvitamin D3” (J Med Chem, 2012)
